Sampled rows, rich in hits. Any-hit rate of the full collection: about 3.3%.
DENV2 CPE: inhibitors of DENV2 cytopathic effect. CPE inhibition, % at 9.99 µM. DENV2-infected cells, cytopathic effect rescue, plate reader. 1.7% of 350,000 active; in the data active = CPE inhibition above about 20%, passing the limit was not always enough; inconclusive = no clear call, values can overlap the other calls; tested in BHK-21 cells;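 also: 0% = median of neutral control wells and 100% = median of positive control wells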
FGF22 binding: FGF22 (human) thermal shift binding. activity (Tm shift, normalised), % at 9.99 µM. recombinant FGF22 thermal shift, SYPRO orange fluorescence; percent of sucrose octasulfate shift, DMSO zero. 1.5% of 340,000 active. Q9HCT0. AID 651658;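 active = mean Tm shift, scaled 0 neutral to 100 positive control, at about 1.3% or above, every replicate too, limit read from the data; inconclusive = no clear call, values can overlap the other calls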
Target sequence (Q9HCT0 whole entry, looked up): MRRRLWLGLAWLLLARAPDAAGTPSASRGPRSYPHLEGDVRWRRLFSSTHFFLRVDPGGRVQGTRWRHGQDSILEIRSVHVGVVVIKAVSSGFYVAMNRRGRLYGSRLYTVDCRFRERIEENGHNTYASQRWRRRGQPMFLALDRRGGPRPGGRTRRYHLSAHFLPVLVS
Statin myotox sup: protects C2C12 myotubes from simvastatin toxicity; rescue of ATP level, % at 7.49 µM; 0.78% of 330,000 active; ATP luminescence, 48 h; scaled: DMSO 0, geranylgeraniol control 100;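 active = mean ATP rescue above about 67%, or every replicate alone reaching that limit, limit read from the data, passing the limit was not always enough; inconclusive = no clear call, values can overlap the other calls; inactive = mean under the limit and some replicate under it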;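 also: myotubes were challenged with 10 µM simvastatin during compound exposure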
PglD DTNB: blocks C. jejuni PglD acetyltransferase activity; AID 602405; purified PglD enzyme, DTNB colorimetric CoA detection; 0.098% of 360,000 active; inhibition, % at 12.5 µM; in the data active = inhibition above about 16%, passing the limit was not always enough; inconclusive = no clear call, values can overlap the other calls
XiGFP reactiv: reactivates the inactive X chromosome in mouse fibroblasts. 0.055% of 360,000 active. activation, % at 7.58 µM. XiGFP mouse fibroblasts, % GFP-positive cells imaging, 3 d; cells co-treated with 5-aza-dC sensitizer; scaled so ellipticine positive control = 100%;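 active = mean normalized replicate activation at least 10% and every replicate at or above 10%; inconclusive = only one of the two criteria met; inactive = mean below 10% and not all replicates reach 10%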;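 also: 0% = median of on-plate neutral control wells and 100% = ellipticine 6 µM median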
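Schedule: 3 d treatment, 15 min room-temperature fixation; system: 68-5-11 XiGFP fibroblast line; buffer or medium: DMEM plus 5-aza-dC sensitizer; control set: ellipticine 6 µM positive control; compound: one concentration, pinned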
E-sel inducer: E-selectin induction on HUVECs; AID 686992; P16581; HUVEC E-selectin immunofluorescence imaging; normalized: neutral wells 0, TNF-alpha wells 100; 0.37% of 260,000 active; activation, % at 7.58 µM;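 active = mean E-selectin-positive cell signal at least 10% of the positive control, reached in at least 60% of replicates, without over 20% cell loss; inconclusive = no rule given, readout overlaps actives, possibly toxicity-flagged; inactive = the rest, including those meeting only one limit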
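Test system: HUVEC; input: 3,000 HUVEC/well; measured by: immunofluorescence imaging; read-out: % PE-positive cells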
* hit, by the source's call.

Screening O=C(C[C@H]1CC[C@@H]2[C@H](COC[C@@H](O)CN2S(=O)(=O)c2ccc(F)cc2)O1)N[C@H]1CCN(Cc2ccccc2)C1 returned DENV2 CPE 3, FGF22 binding 0, Statin myotox sup 5, PglD DTNB -2, XiGFP reactiv 0 and E-sel inducer 0.
COc1ccc2ccccc2c1/C=N/NC(=O)c1cccc(Br)c1 was read as DENV2 CPE 7, FGF22 binding 0 and XiGFP reactiv 0.
For C[C@H](CO)N1C[C@H](C)[C@H](CN(C)C(=O)Nc2ccc3c(c2)OCO3)Oc2ccc(NC(=O)Nc3ccc4c(c3)OCO4)cc2C1=O the results were DENV2 CPE -13, FGF22 binding 0, Statin myotox sup -9, PglD DTNB 2, XiGFP reactiv 1 and E-sel inducer 0.
`CCOC(=O)NC(=O)/C(N=Nc1cc(C)cc(C)c1)=C(\C)O` gave DENV2 CPE -3, FGF22 binding 0 and XiGFP reactiv 0.
Screening CN(C)C(=O)C[C@H]1CC[C@H]2[C@@H](COC[C@H](O)CN2CC2CCCC2)O1 returned DENV2 CPE 48*, FGF22 binding 0, Statin myotox sup -2, PglD DTNB 3, XiGFP reactiv 0 and E-sel inducer 0.
Screening CCC(=O)Nc1ccc2c(c1)C(=O)N(C)[C@H]1CC[C@H](CC(=O)Nc3ccc(OC)cc3)O[C@@H]1CO2 returned DENV2 CPE -4, FGF22 binding 0, Statin myotox sup 7, PglD DTNB 3, XiGFP reactiv 0 and E-sel inducer 0.
For CCCNC(=O)N[C@@H]1CC[C@H](CC(=O)NC2CCCCC2)O[C@H]1CO the results were DENV2 CPE 3, FGF22 binding 0, Statin myotox sup 7, PglD DTNB -1, XiGFP reactiv -1 and E-sel inducer 0.
Screening CC(C)NC(=O)Nc1ccc2c(c1)C(=O)N([C@H](C)CO)C[C@@H](C)[C@H](CN(C)Cc1ccc(Cl)c(Cl)c1)OCCCC[C@@H](C)O2 returned DENV2 CPE 15, FGF22 binding 0, PglD DTNB 1 and XiGFP reactiv 0.
`C[C@@H]1CCCCO[C@@H](CN(C)Cc2ccccc2)[C@@H](C)CN([C@H](C)CO)C(=O)c2cc(NC(=O)c3ccccc3)ccc2O1` gave DENV2 CPE 100*, FGF22 binding 0, PglD DTNB -4 and XiGFP reactiv 0.
For C[C@@H]1CCCCO[C@H](CN(C)S(=O)(=O)c2cn(C)cn2)[C@@H](C)CN([C@@H](C)CO)C(=O)c2cc(NC(=O)CCCN(C)C)ccc2O1 the results were DENV2 CPE -11, FGF22 binding 0, PglD DTNB -4, XiGFP reactiv 0 and E-sel inducer 0.
Screening COCC(=O)N1CC2(CCN(C(=O)NC(C)C)CC2)c2c(n(C)c3cc(OC)ccc23)[C@@H]1CO returned DENV2 CPE 3, FGF22 binding 0, XiGFP reactiv 0 and E-sel inducer 0.
CC(C)CN1C(=O)CN(S(C)(=O)=O)CC1(C)C(=O)NC(C)C (stereo not given) was read as DENV2 CPE 27*, FGF22 binding 0, XiGFP reactiv 0 and E-sel inducer 0.
COc1ccc(S(=O)(=O)Nc2ccc3c(c2)C(=O)N([C@H](C)CO)C[C@H](C)[C@H](CN(C)Cc2ccc4c(c2)OCO4)OCCCC[C@H](C)O3)cc1 was read as DENV2 CPE 59*, FGF22 binding 0, Statin myotox sup -204, PglD DTNB 0, XiGFP reactiv 0 and E-sel inducer 0.
Screening CC(C)(O)C#Cc1ccc(CN2CCN(Cc3ccsc3)C(CCO)C2)cc1 (stereo not given) returned DENV2 CPE 0, FGF22 binding 43* and XiGFP reactiv 0.
COc1cc(SC)ccc1C(=O)Nc1ccccc1C#N was read as Statin myotox sup 99* and PglD DTNB 3.
CCC(=O)N(C)C[C@H]1Oc2cc(C3=CCCCC3)ccc2S(=O)(=O)N([C@@H](C)CO)C[C@@H]1C was read as Statin myotox sup -26, XiGFP reactiv -1 and E-sel inducer 1.
Screening Cc1noc(C)c1NC(=O)N(C)C[C@@H]1Oc2c(NC(=O)c3ccc(-c4nccs4)cc3)cccc2C(=O)N([C@H](C)CO)C[C@@H]1C returned DENV2 CPE 33*, FGF22 binding -1, Statin myotox sup 4, PglD DTNB 2 and XiGFP reactiv -1.
For C[C@@H]1CN([C@H](C)CO)C(=O)c2cc(NC(=O)CCN3CCOCC3)ccc2O[C@@H]1CN(C)Cc1ccncc1 the results were DENV2 CPE 9, FGF22 binding 0, Statin myotox sup 26, PglD DTNB -10, XiGFP reactiv 0 and E-sel inducer 36*.
`C[C@@H]1CCCCO[C@@H](CN(C)C(=O)CCCN(C)C)[C@H](C)CN([C@H](C)CO)C(=O)c2cc(NC(=O)Nc3ccc4c(c3)OCO4)ccc2O1` gave DENV2 CPE -3, FGF22 binding 0, PglD DTNB 1, XiGFP reactiv 0 and E-sel inducer 0.
`O=C(NCC1CC1)C1(S(=O)(=O)c2ccccc2)CC=CC1` gave DENV2 CPE 21*, FGF22 binding 0, Statin myotox sup 13, PglD DTNB -6, XiGFP reactiv 0 and E-sel inducer 0.
`O=C(NCc1ccco1)C(c1ccccc1)N(C(=O)Cc1cccs1)c1ccccc1F` (stereo not given) gave Statin myotox sup 98* and PglD DTNB 2.
Screening CCS(=O)(=O)N1CCC2(CC1)OCCN2S(=O)(=O)c1ccccc1 returned DENV2 CPE 39*, FGF22 binding 0, Statin myotox sup 0, PglD DTNB 4, XiGFP reactiv 0 and E-sel inducer 0.
For Cc1ccc(C(=O)O/N=C(\N)c2ccccn2)c(Cl)c1 the results were DENV2 CPE -1, FGF22 binding 0, Statin myotox sup -78, PglD DTNB -20, XiGFP reactiv 0 and E-sel inducer 2.
CC1(C(=O)Nc2ccc3c(c2)OCCO3)CN(S(C)(=O)=O)CC(=O)N1CCc1ccccc1 (stereo not given) was read as DENV2 CPE -1, FGF22 binding 0, XiGFP reactiv 0 and E-sel inducer 5.
CC(C)(C)c1cc(N)n2nc(C(C)(C)C)cc2n1 was read as DENV2 CPE 13, FGF22 binding 44* and XiGFP reactiv 0.

Screens: PubChem, Broad Institute
